Data on six compounds can be found in ChEMBL document CHEMBL3272114, “Antimalarials. 10. Synthesis of 4-substituted primaquine analogues as candidate antimalarials” (J Med Chem, 1977).

Series [1] deals with Plasmodium berghei. As to the kind of experiment: Antimalarial activity against Plasmodium berghei infected in mouse assessed as change in mean survival time at 20 mg/kg, sc by Rane test. The series is classed as functional. Conditions: route subcutaneous. In short, it runs like this:
(§1)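 Mice were infected with P. berghei 3 days before drug. The compound was usually given subcutaneously in sesame or peanut oil at 20 to 640 mg/kg. Activity was read as the extension of mean survival time (ΔMST, days) of treated mice over infected controls.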

In series [2] the test system is Plasmodium berghei. As to the kind of experiment: Antimalarial activity against Plasmodium berghei infected in mouse assessed as change in mean survival time at 40 mg/kg, sc by Rane test. Conditions: route subcutaneous. It is filed as functional. A digest of the protocol: as §1
Series [3] relates to Plasmodium berghei. As to the kind of experiment: Antimalarial activity against Plasmodium berghei infected in mouse assessed as change in mean survival time at 80 mg/kg, sc by Rane test. The series is classed as functional. The note with it: route subcutaneous. A digest of the protocol:
as §1

The test system of series [4] is Plasmodium berghei. As to the kind of experiment: Antimalarial activity against Plasmodium berghei infected in mouse assessed as disease cure at 160 mg/kg, sc by Rane test. It is filed as functional, organism-based. Details: dose 160 mg/kg.
Series [5] deals with Plasmodium berghei. As to the kind of experiment: Antimalarial activity against Plasmodium berghei infected in mouse assessed as disease cure at 320 mg/kg, sc by Rane test. Details: dose 320 mg/kg. It is filed as functional, organism-based.
Series [6] deals with Plasmodium berghei. As to the kind of experiment: Antimalarial activity against Plasmodium berghei infected in mouse assessed as disease cure at 640 mg/kg, sc by Rane test. Details: dose 640 mg/kg. It is filed as functional, organism-based.
The subject of series [7] is Mus musculus. As to the kind of experiment: Toxicity in mouse infected with Plasmodium berghei assessed as animal death at 640 mg/kg, sc. The series is classed as organism-based. Details: dose 640 mg/kg, route subcutaneous. The note with it: in vivo.
Series [8] concerns Plasmodium cynomolgi. As to the kind of experiment: Antimalarial activity against Plasmodium cynomolgi infected in rhesus monkey at 1 mg/kg administered daily for 7 days. It is filed as functional, organism-based. Details: dose 1 mg/kg.
Series [9] has as its system Plasmodium cynomolgi. As to the kind of experiment: Antimalarial activity against Plasmodium cynomolgi infected in rhesus monkey at 0.50 mg/kg administered daily for 7 days. It is filed as functional, organism-based. Details: dose 0.5 mg/kg.
Series [10] deals with Plasmodium cynomolgi. As to the kind of experiment: Antimalarial activity against Plasmodium cynomolgi infected in rhesus monkey assessed as disease cure at 1 mg/kg administered daily for 7 days. The series is classed as functional, organism-based. Details: dose 1 mg/kg. In short, it runs like this: (§2)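 Rhesus monkeys infected with P. cynomolgi, dosed once daily for 7 days at each listed mg/kg level. Cures were recorded as the number of monkeys cured over the number treated.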

For series [11], the system named is Plasmodium berghei. As to the kind of experiment: Antimalarial activity against Plasmodium berghei infected in mouse assessed as change in mean survival time at 160 mg/kg, sc by Rane test. Conditions: route subcutaneous. The series is classed as functional. In short, it runs like this:
as §1

Series [12] concerns Plasmodium berghei. As to the kind of experiment: Antimalarial activity against Plasmodium berghei infected in mouse assessed as change in mean survival time at 320 mg/kg, sc by Rane test. It is filed as functional. Conditions: route subcutaneous. A digest of the protocol:
as §1

Series [13] has as its system Plasmodium cynomolgi. As to the kind of experiment: Antimalarial activity against Plasmodium cynomolgi infected in rhesus monkey assessed as disease cure at 0.5 mg/kg administered daily for 7 days. It is filed as functional, organism-based. Details: dose 0.5 mg/kg. In short, it runs like this:
as §2

The subject of series [14] is Plasmodium cynomolgi. As to the kind of experiment: Antimalarial activity against Plasmodium cynomolgi infected in rhesus monkey at 0.25 mg/kg administered daily for 7 days. The series is classed as functional, organism-based. Details: dose 0.25 mg/kg. In short, it runs like this:
as §2

The test system of series [15] is Mus musculus. As to the kind of experiment: Toxicity in mouse infected with Plasmodium berghei assessed as animal death at 160 mg/kg, sc. It is filed as organism-based. Details: dose 160 mg/kg, route subcutaneous. The note with it: in vivo.
Series [16] relates to Mus musculus. As to the kind of experiment: Toxicity in mouse infected with Plasmodium berghei assessed as animal death at 320 mg/kg, sc. It is filed as organism-based. Details: dose 320 mg/kg, route subcutaneous. Conditions: in vivo.
In series [17] the test system is Plasmodium berghei. As to the kind of experiment: Antimalarial activity against Plasmodium berghei infected in mouse assessed as change in mean survival time at 640 mg/kg, sc by Rane test. The series is classed as functional. Conditions: route subcutaneous. A digest of the protocol: as §1

Each structure is given as a SMILES string. Active and inactive are the calls of the source. No cut-off for these calls is given here.

As to `COc1cc([N+](=O)[O-])c2nccc(Oc3ccc(Cl)cc3)c2c1`, the MST in the series with Plasmodium berghei [1] is 3.5 days; with Plasmodium berghei [2], 6.1 days; in the series on Plasmodium berghei [3], 10.1 days. For the same compound, the outcome in the series on Plasmodium berghei [4], in the series with Plasmodium berghei [5] and in the series with Plasmodium berghei [6] was Active. Further, the Activity entry in the series with Mus musculus [7] is “Non-toxic”. Further, the result in the series on Plasmodium cynomolgi [8] was inactive.
Consider `COc1cc(NC(C)CCCCN)c2nccc(C)c2c1.O=P(O)(O)O` (centres undefined), for which the MST amounted to 5.8 days in the series on Plasmodium berghei [1], 7 days in the series with Plasmodium berghei [2] and 10.4 days with Plasmodium berghei [3]. The result in the series on Plasmodium berghei [4], with Plasmodium berghei [5], in the series with Plasmodium berghei [6] and with Plasmodium cynomolgi [10] was Active. Moreover, the Activity result in the series on Mus musculus [7] is reported as “Non-toxic”. The outcome with Plasmodium cynomolgi [9] was inactive.
In the case of `COc1cc(NC(C)CCCN)c2nccc(C)c2c1` (centres undefined), the MST worked out at 5.5 days with Plasmodium berghei [3], 9 days in the series with Plasmodium berghei [11] and 10.1 days in the series with Plasmodium berghei [12]. In addition, the result in the series on Plasmodium berghei [6], in the series with Plasmodium cynomolgi [10] and in the series with Plasmodium cynomolgi [13] was Active. In addition, the Activity result with Mus musculus [7] was “Toxic”.
In the case of `COc1cc(NCCCN)c2nccc(C)c2c1.Cl`, the MST in the series on Plasmodium berghei [11] came to 3.9 days; with Plasmodium berghei [12] it was 5.5 days. Besides, in the series with Mus musculus [7], the Activity entry is “Toxic”. Also, the outcome in the series on Plasmodium cynomolgi [14] was inactive.
As for `COc1cc(NC(C)CCCN)c2ncccc2c1` (centres undefined) [PRIMAQUINE], the MST with Plasmodium berghei [2] turned out to be 5 days; in the series with Plasmodium berghei [3], 9.4 days. The Activity result in the series on Mus musculus [15], with Mus musculus [16] and in the series on Mus musculus [7] was “Toxic” throughout. The result with Plasmodium cynomolgi [14] was inactive. Also, in the series on Plasmodium cynomolgi [10], the outcome was Active.
With `COc1cc(NC(C)CCCN)c2nccc(SC)c2c1` (centres undefined), the MST with Plasmodium berghei [1] was found to be 0.1 days; in the series with Plasmodium berghei [2], 0.1 days; with Plasmodium berghei [3] it was 1.3 days; with Plasmodium berghei [11] it was 3.5 days; in the series on Plasmodium berghei [12] it was 6.7 days; in the series on Plasmodium berghei [17] it was 8.1 days. In addition, the outcome in the series with Plasmodium berghei [5], in the series with Plasmodium berghei [6] and with Plasmodium cynomolgi [8] was inactive.
